Assay results: ChEMBL document CHEMBL1123352, “Anticonvulsant activity of 2- and 3-aminobenzanilides” (J Med Chem, 1986)
The source made the active and inactive calls. The calls are words filed in the database; no cut-off is given here.

How the values were obtained:
[1] = test system: Mus musculus; assay: Anticonvulsant activity against maximal electroshock (MES) induced seizures in mice 30 minutes after ip administration of 300 mg/kg; A=Active; format: functional, organism-based; parameters: dose 300 mg/kg
How it was run: (§1)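 Male Carworth Farms No. 1 mice were dosed ip with compound in 30% polyethylene glycol 400, at 30, 100 and 300 mg/kg and sometimes 600 mg/kg, and tested 30 min and 4 h later. A drop of 0.9% saline went in the eye, then 60-cycle AC at 50 mA was given for 0.2 s via corneal electrodes. Protection meant abolition of hind limb tonic extension.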

[2] = test system: Mus musculus; assay: Compound was tested for toxicity by rotarod assay method in mice 30 min after ip administration of 300 mg/kg; A=Active; format: organism-based; parameters: dose 300 mg/kg, route intraperitoneal; conditions: in vivo, 0.5 h
[3] = test system: Mus musculus; assay: Anticonvulsant activity against subcutaneous pentylenetetrazole induced convulsions in mice 30 min after ip administration of 600 mg/kg.; format: functional, organism-based; parameters: dose 600 mg/kg
How it was run: (§2)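 Male Carworth Farms No. 1 mice were dosed ip with compound in 30% PEG 400, at 30–600 mg/kg, and read at 30 min and 4 h. Pentylenetetrazole was given at 85 mg/kg as a 0.5% solution sc in the posterior midline. Protection meant no single episode of clonic spasms lasting at least 5 s over a 30-min observation.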

[4] = test system: Mus musculus; assay: Compound was tested for toxicity by rotarod assay method in mice after intraperitoneal administration after 4 hours; A=Active; format: organism-based; conditions: in vivo, ip
[5] = test system: Mus musculus; assay: Anticonvulsant activity against maximal electroshock (MES) induced seizures in mice 4 hours after ip administration of 600 mg/kg; A=Active; format: functional, organism-based; parameters: dose 600 mg/kg; how it was run: as §1
[6] = test system: Mus musculus; assay: Anticonvulsant activity against subcutaneous pentylenetetrazole induced convulsions in mice 4 hr after ip administration of 600 mg/kg.; format: functional, organism-based; parameters: dose 600 mg/kg; how it was run: as §2
[7] = test system: Mus musculus; assay: Anticonvulsant activity against sc pentylenetetrazole induced convulsions in mice 30 minutes after ip administration of 600 mg/kg; A=Active; format: functional, organism-based; parameters: dose 600 mg/kg; how it was run: as §2
[8] = test system: Mus musculus; assay: Anticonvulsant activity against maximal electroshock (MES) induced seizures in mice 30 minutes after ip administration of 600 mg/kg; A=Active; format: functional, organism-based; parameters: dose 600 mg/kg; how it was run: as §1
[9] = test system: Mus musculus; assay: Compound was tested for toxicity by rotarod assay method in mice 4 hours after ip administration of 600 mg/kg; NA=No activity; format: organism-based; parameters: dose 600 mg/kg, route intraperitoneal; conditions: in vivo
[10] = test system: Mus musculus; assay: Anticonvulsant activity against maximal electroshock (MES) induced seizures in mice 4 hours after ip administration of 600 mg/kg.; format: functional, organism-based; parameters: dose 600 mg/kg; how it was run: as §1
[11] = test system: Mus musculus; assay: Compound was tested for toxicity by rotarod assay method in mice 30 min after ip administration of 600 mg/kg; No activity; format: organism-based; parameters: dose 600 mg/kg, route intraperitoneal; conditions: in vivo, 0.5 h
[12] = test system: Mus musculus; assay: Compound for anticonvulsant activity against maximal electroshock (MES)-induced seizures in mice after administration; format: functional; how it was run: as §1
[13] = test system: Mus musculus; assay: Compound for anticonvulsant activity against subcutaneous pentylenetetrazole-induced convulsions in mice after administration; format: functional; conditions: sc; how it was run: as §2

| Compound | Anticonvulsant activity [1] | Toxicity [2] | Anticonvulsant activity [3] | Toxicity [4] | Anticonvulsant activity [5] | Anticonvulsant activity [6] | Anticonvulsant activity [7] | Anticonvulsant activity [8] | Toxicity [9] | Anticonvulsant activity [10] | Toxicity [11] | ED50 [12] [mg/kg] | ED50 [13] [mg/kg] |
| --- | --- | --- | --- | --- | --- | --- | --- | --- | --- | --- | --- | --- | --- |
| CC(C)c1ccccc1NC(=O)c1cccc(N)c1 | Active | Active | inactive | Active | Active | inactive | – | – | – | – | – | – | – |
| Cc1ccc(NC(=O)c2cccc(N)c2)cc1C | – | – | – | – | – | inactive | Active | Active | Not Active | inactive | Not Active | – | – |
| CCCC(CCC)C(=O)O [VALPROIC ACID] | – | – | – | – | – | – | – | – | – | – | – | 272 | 149 |
